The source made the active and inactive calls.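 The calls were made as follows, unless noted: active = fluorescence slope higher than the sample average by over 3 SD (cut at about -0.22 in these data, passing the limit was not always enough); inactive = the rest.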
Tests used:
[1] = inhibitors of TNFa-induced NFkB p65 translocation, primary screen, imaging, HUVEC, MLSMR starter and 10KST1 sets (AID 438;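 active = inhibition above 20% together with a positive visual image hit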;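 also: compound added about 3h40 before a 20 min TNFalpha stimulation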;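 as to inhibition: signal is the nuclear over cytoplasmic p65 intensity ratio per well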); conditions: HUVEC TNFa-induced p65 nuclear translocation; cell count: measured here: nuclei count (cytotoxicity indicator), at 2.08 µM; inhibition: at 2 µM, stronger effect = higher value, 0% TNFa-plus-vehicle, 100% no-TNFa wells
[2] = inhibitors of E-selectin induction by TNFa, primary screen, imaging, HUVEC, immunofluorescence, MLSMR starter and 10KST1 sets (AID 487;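 active = visually confirmed hit in the image check and inhibition above 20%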;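 as to inhibition: signal is fraction of cell area covered by stained E-selectin grains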;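 as to nuclei count: 100% = median nuclei count of all wells on the same plate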); conditions: HUVEC TNFalpha-induced E-selectin immunofluorescence imaging, at 2 µM; inhibition: stronger effect = higher value; nuclei count: measured here: cell number, toxicity
[3] = DUSP6 inhibitors restoring Erk phosphorylation by chemical complementation, primary imaging in DUSP6-transfected HeLa (AID 609;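 active = compounds giving at least 50% inhibition in the cell-based MKP-3 phosphatase rescue imaging test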;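 as to inhibition: phospho-Erk level distribution per well compared with pooled transfected vehicle control wells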); conditions: HeLa MKP-3 transfected, phospho-Erk imaging KS statistic, at 10 µM, cells stimulated with TPA for 15 min
[4] = biological target: Dual specificity protein phosphatase 6 (Homo sapiens) (UniProt Q16828); test: as above; conditions: HeLa MKP-3 transfected, phospho-Erk imaging KS statistic; at 10 µM; stronger effect = higher value; cells stimulated with TPA for 15 min
[5] = biological target: Voltage-gated potassium channel subunit beta-2 (Rattus norvegicus) (UniProt P62483); test: KvBeta enzyme negative modulators, primary screen, biochemical, NADPH fluorescence (AID 622); conditions: recombinant KvBeta, 4-cyanobenzaldehyde reduction, at 10 µM, stronger effect = higher value;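 also: slope of raw intensity against log time taken from 70 to 1610 s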
[6] = biological target: Voltage-gated potassium channel subunit beta-2 (Rattus norvegicus) (UniProt P62483); test: KvBeta positive modulators, primary screen, biochemical, NADPH fluorescence (AID 623;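 active = NADPH fluorescence slope more negative than the mean of all samples by about 3 SD, 99.7% confidence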;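 also: fluorescence intensity change per second fitted from 20 to 320 s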); conditions: Recombinant KvBeta, NADPH fluorescence decrease slope, 10 min; at 10 µM; stronger effect = lower value
[7] = biological target: Muscarinic acetylcholine receptor M4 (Homo sapiens) (UniProt P08173); test: compounds altering M4/GIRK thallium flux, either direction, primary screen, M4 allosteric agonist project, cell-based, HEK293 M4/GIRK, BTC-AM (AID 625;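 active = fluorescence slope after compound addition differing from the mean of all tested samples at 99.7% confidence, mostly higher but some lower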;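 also: thallium influx through GIRK channels coupled to M4 in HEK293 cells with BTC-AM dye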); conditions: at 10 µM, actives lie on both sides
Outline: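 assay system = HEK293 cells with M4 receptor and GIRK channels | medium = pH 7.3 thallium assay buffer | doses = 10 µM final, single point | timing = cells overnight at 37 °C, BTC-AM loading 1 h, reads 2 min total | signal = BTC-AM fluorescence, 1 Hz kinetic reads | read-out = post-addition slope, 15–24 s, of baseline-normalized fluorescence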

[8] = inhibitors of larval lipid processing in zebrafish, primary screen, whole organism, PED6 fluorescence, gall bladder and intestine (AID 686;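 active = a full or partial loss of lipid-probe fluorescence in the fish gall bladder, intestine or both, judged by eye; inactive = no fluorescence loss, or compound toxic to the fish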;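 also: larvae 5 to 7 days old with five fish per well; signal comes from phospholipase A2 cleavage of quenched PED6 carried via bile; overnight exposure to compound and PED6 before scoring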); conditions: Zebrafish larvae PED6 lipid processing, fluorescence scoring; screened at 20 µM (by protocol)
Outline: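 Also added: quenched phospholipase substrate PED6, 100 nM final, ingested by larvae; System: zebrafish larvae, 5-7 d; Quantity: 5 larvae per well; Compound: 20 µM single dose; Schedule: overnight compound and PED6 incubation; Read-out: visual per-well fluorescence inhibition score; Measured by: By-eye fluorescence microscopy; Medium: E3.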

[9] = inhibitors of Chlamydomonas gravitaxis, primary screen, whole organism, Chlamydomonas reinhardtii, WT vs cilia-less mutant, absorbance, 96-well (AID 463189;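 active = inhibition at or above 50% relative to wild type and mutant plate controls; inactive = inhibition below 50%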;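 also: 0% = wild type cc124 cells in DMSO and 100% = ciliumless bld1 mutant cells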); conditions: OD600 absorbance, 2 days, at 10 µM, stronger effect = higher value
[10] = measured here: cell density z-score
[11] = measured here: nuclear c-Myc green intensity z-score
[12] = measured here: nuclear pErk red intensity z-score, stronger effect = higher value

Dual specificity protein phosphatase 6 (Homo sapiens), sequence (Q16828 whole entry, looked up): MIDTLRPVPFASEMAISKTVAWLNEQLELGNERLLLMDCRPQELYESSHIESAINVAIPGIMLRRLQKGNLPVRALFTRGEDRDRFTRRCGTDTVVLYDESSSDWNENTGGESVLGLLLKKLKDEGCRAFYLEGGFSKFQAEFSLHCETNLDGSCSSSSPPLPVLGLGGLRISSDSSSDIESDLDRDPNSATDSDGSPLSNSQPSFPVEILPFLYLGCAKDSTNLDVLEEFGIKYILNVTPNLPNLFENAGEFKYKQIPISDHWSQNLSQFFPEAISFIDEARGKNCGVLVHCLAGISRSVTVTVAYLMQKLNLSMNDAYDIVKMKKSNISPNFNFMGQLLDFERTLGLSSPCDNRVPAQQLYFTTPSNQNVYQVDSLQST
Muscarinic acetylcholine receptor M4 (Homo sapiens), sequence (P08173 whole entry, looked up): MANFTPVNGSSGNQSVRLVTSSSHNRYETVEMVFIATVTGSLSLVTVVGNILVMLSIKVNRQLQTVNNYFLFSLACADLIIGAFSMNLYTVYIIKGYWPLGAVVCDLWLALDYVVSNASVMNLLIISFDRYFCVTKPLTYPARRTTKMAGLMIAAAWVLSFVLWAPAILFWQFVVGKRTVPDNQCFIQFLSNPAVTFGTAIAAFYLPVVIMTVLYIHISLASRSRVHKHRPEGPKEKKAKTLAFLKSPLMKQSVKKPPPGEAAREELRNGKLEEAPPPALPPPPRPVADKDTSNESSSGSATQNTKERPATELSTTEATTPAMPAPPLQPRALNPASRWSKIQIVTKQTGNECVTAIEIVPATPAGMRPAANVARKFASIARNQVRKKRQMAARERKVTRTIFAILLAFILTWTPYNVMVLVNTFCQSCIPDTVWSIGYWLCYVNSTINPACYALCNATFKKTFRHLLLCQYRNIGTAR
Voltage-gated potassium channel subunit beta-2 (Rattus norvegicus), sequence (P62483 whole entry, looked up): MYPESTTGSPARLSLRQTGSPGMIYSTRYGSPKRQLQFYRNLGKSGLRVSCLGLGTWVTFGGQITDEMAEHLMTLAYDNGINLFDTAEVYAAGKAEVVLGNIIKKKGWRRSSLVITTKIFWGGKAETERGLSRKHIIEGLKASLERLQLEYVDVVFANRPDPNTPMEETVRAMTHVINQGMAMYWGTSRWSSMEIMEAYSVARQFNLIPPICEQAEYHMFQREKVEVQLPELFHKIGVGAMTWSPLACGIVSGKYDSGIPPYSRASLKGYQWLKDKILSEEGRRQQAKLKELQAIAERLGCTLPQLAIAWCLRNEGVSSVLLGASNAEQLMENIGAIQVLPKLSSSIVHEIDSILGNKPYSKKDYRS

Compound | cell count [1] | inhibition [1] | inhibition [2] | nuclei count [2] | z-score [3, 10] | z-score [3, 11] | z-score [3, 12] | inhibition [4] | fluorescence slope [5] | NADPH fluorescence slope [6] | fluorescence slope [7] | outcome [8] | inhibition [9]
CSc1nc(C)c2c(c1C#N)CCCC2 | 507 | -9.7% (inactive) | -266% (inactive) | 148% | -0.174 | -0.19 | -1.41 | 1.04% (inactive) | -0.455 (inactive) | -3.8e-05 (inactive) | 0.00451 (inactive) | inactive | 10.6% (inactive)
O=C1c2ccccc2C(=O)N1c1ncccn1 | 500 | -8.5% (inactive) | -89% (inactive) | 138% | -0.519 | -0.638 | 0.031 | 1.42% (inactive) | -0.454 (inactive) | -0.000107 (inactive) | 0.00418 (inactive) | inactive | 3.86% (inactive)
COC(=O)CSc1nc2c(c(=O)n(C)c(=O)n2C)n1CCC(C)C | 599 | -7% (inactive) | -120% (inactive) | 130% | -2.77 | 3.03 | -2.44 | 3.42% (inactive) | -0.394 (inactive) | 6.8e-06 (inactive) | 0.00549 (inactive) | inactive | -12.3% (inactive)
COc1nnnc2c1sc1nc(N3CCOCC3)c3c(c12)CC(C)(C)OC3 | 590 | -3.9% (inactive) | -92.2% (inactive) | 154% | 0.493 | 0.116 | -0.785 | -13.3% (inactive) | -0.482 (inactive) | -0.000107 (inactive) | 0.00514 (inactive) | inactive | -3.82% (inactive)
CCCn1nc(Oc2nc(SC)nc(N(C)C)n2)ccc1=O | 340 | -6.1% (inactive) | -38% (inactive) | 91.9% | 1.7 | -0.0746 | -1.32 | 16.1% (inactive) | -0.491 (inactive) | 3.6e-05 (inactive) | 0.00516 (inactive) | inactive | -11.7% (inactive)
CC1CCN(c2ncnc3c2cnn3Cc2ccc(Cl)cc2)CC1 | 549 | -8.1% (inactive) | 2.1% (inactive) | 135% | -0.011 | 0.63 | 0.724 | 13.9% (inactive) | -0.348 (inactive) | -1.7e-05 (inactive) | 0.00585 (inactive) | inactive | 4.22% (inactive)
Cc1ccc(CNC(=O)c2cc3c(=O)n4ccccc4nc3n(Cc3ccco3)c2=N)cc1 | 620 | 2.6% (inactive) | 18.3% (inactive) | 134% | -0.0379 | 0.826 | -0.239 | -2.29% (inactive) | -0.456 (inactive) | -4.8e-05 (inactive) | 0.00363 (inactive) | active; weak signal in gallbladder and intestine | 32.6% (inactive)
CC(C)c1ccc(O)c(N)c1 | 660 | -20.9% (inactive) | -16.4% (inactive) | 180% | 1.39 | -1.5 | 0.0534 | 22.1% (inactive) | -0.527 (inactive) | -1.2e-05 (inactive) | 0.00607 (inactive) | inactive | 11.1% (inactive)
Cc1cc(OCC(=O)Nn2cnnc2)ccc1Br | 529 | -8.3% (inactive) | -72.3% (inactive) | 119% | 0.551 | 0.431 | 0.858 | -6.59% (inactive) | -0.433 (inactive) | -0.00012 (inactive) | 0.00434 (inactive) | inactive | -9.18% (inactive)
CC(C)CNc1nc2c(c(=O)n(C)c(=O)n2C)n1Cc1cccc(Br)c1 | 696 | 0.6% (inactive) | -160% (inactive) | 174% | 0.789 | -0.339 | -0.433 | 7.93% (inactive) | -0.498 (inactive) | -3.9e-05 (inactive) | 0.00519 (inactive) | inactive | 13.3% (inactive)
O=C(/C=N/O)NCCCN1CCOCC1 | 682 | -11.2% (inactive) | 3.2% (inactive) | 168% | -1.5 | -0.495 | 2.77 | -15.1% (inactive) | -0.477 (inactive) | -7.4e-05 (inactive) | 0.00666 (inactive) | inactive | 5.9% (inactive)
CCOC(=O)c1c(CN2CCN(CCO)CC2)n(C)c2cc(Br)c(OC)cc12 | 380 | -7.5% (inactive) | -1.9% (inactive) | 103% | -0.09 | 0.157 | 0.909 | -2.29% (inactive) | -0.4 (inactive) | 5.8e-06 (inactive) | 0.00459 (inactive) | inactive | 26.8% (inactive)
CC(O)CNc1nc2c(c(=O)n(C)c(=O)n2C)n1Cc1cccc(C(F)(F)F)c1 (stereo not drawn) | 679 | -9.1% (inactive) | -182% (inactive) | 176% | 0.999 | -1.51 | -1.36 | 11.9% (inactive) | -0.511 (inactive) | -5e-05 (inactive) | 0.00932 (inactive) | inactive | 4.09% (inactive)
COc1ccc(OC)c(C2/C(=C(\O)c3ccc(OC)c(Cl)c3)C(=O)C(=O)N2CCN(C)C)c1 (stereo not drawn) | 680 | -6.8% (inactive) | -97.8% (inactive) | 173% | -0.468 | -0.414 | -1.65 | -2.91% (inactive) | -0.449 (inactive) | -3.7e-05 (inactive) | 0.00525 (inactive) | inactive | 14% (inactive)
Cc1cc(CC(=O)O)c(C)cc1CC(=O)O | 590 | -9.1% (inactive) | -39.7% (inactive) | 146% | -0.726 | 1.92 | 1.23 | -7.67% (inactive) | -0.445 (inactive) | -0.000138 (inactive) | 0.00496 (inactive) | inactive | -5.83% (inactive)
C/C(=N\O)c1c(C)c2ccccc2n1C | 553 | -7.3% (inactive) | -33% (inactive) | 155% | 0.633 | -0.875 | 0.794 | 11.9% (inactive) | -0.374 (inactive) | -3.2e-05 (inactive) | 0.00461 (inactive) | inactive | 15.1% (inactive)
COc1ccc(-n2ncc3c(NCCCn4ccnc4)ncnc32)cc1 | 614 | -4% (inactive) | 0.9% (inactive) | 170% | -0.682 | 1.35 | -0.266 | 3.42% (inactive) | -0.394 (inactive) | -5.9e-06 (inactive) | 0.00474 (inactive) | inactive | 1.19% (inactive)
CC1(C)Cc2c(sc3ncn4nc(-c5ccco5)nc4c23)CO1 | 629 | 6.6% (inactive) | -31.6% (inactive) | 112% | -0.299 | 0.915 | -1.17 | -7.67% (inactive) | -0.432 (inactive) | -4.1e-05 (inactive) | 0.00512 (inactive) | inactive | 16.9% (inactive)
COc1ccccc1-c1c(C)oc2c(CN3CCN(C)CC3)c(O)ccc2c1=O | 672 | -0.2% (inactive) | -20.6% (inactive) | 150% | 0.0584 | -0.255 | -0.66 | 14.7% (inactive) | -0.0259 (inactive) | 1.6e-05 (inactive) | 0.00509 (inactive) | inactive | -5.96% (inactive)
CCCOc1cccc(C2/C(=C(/O)c3ccc(F)cc3)C(=O)C(=O)N2CCN(C)C)c1 (stereo not drawn) | 676 | -13.2% (inactive) | -51.1% (inactive) | 132% | 0.0201 | -1.18 | -0.732 | -2.91% (inactive) | -0.478 (inactive) | -2.8e-05 (inactive) | 0.00611 (inactive) | inactive | 12.9% (inactive)
Cn1c(NCC(O)c2ccccc2)nc2c1c(=O)n(Cc1ccc(Cl)cc1)c(=O)n2C (stereo not drawn) | 676 | 8.4% (inactive) | -18% (inactive) | 103% | -0.206 | 0.674 | -0.257 | -9.53% (inactive) | -0.423 (inactive) | -4.1e-05 (inactive) | 0.00426 (inactive) | inactive | 8.04% (inactive)
O=c1c2ccccc2ncn1Cc1ccco1 | 682 | -8.5% (inactive) | -74.2% (inactive) | 138% | -0.419 | -1.56 | 0.938 | -15.1% (inactive) | -0.449 (inactive) | -3.2e-05 (inactive) | 0.00462 (inactive) | inactive | 14.3% (inactive)
CCc1[nH]c(=O)c(C#N)c2c1CSC(C)(C)C2 | 678 | -9.4% (inactive) | -211% (inactive) | 166% | 0.402 | 0.0532 | -0.896 | -6.06% (inactive) | -0.471 (inactive) | -6.8e-05 (inactive) | 0.00604 (inactive) | inactive | 11.4% (inactive)
COc1ccc(/C(O)=C2\C(=O)C(=O)N(c3cc(C)on3)C2c2ccccc2OC)cc1C (stereo not drawn) | 556 | -11.7% (inactive) | 9.9% (inactive) | 118% | -1.41 | -1.49 | -1.43 | -8.27% (inactive) | -0.473 (inactive) | -2.1e-05 (inactive) | 0.00597 (inactive) | inactive | -0.426% (inactive)
CCOC(=O)c1[nH]c2ccccc2c1NC(=O)CN(C)C | 656 | 2.2% (inactive) | -136% (inactive) | 180% | 0.955 | 0.5 | -0.213 | 7.93% (inactive) | -0.476 (inactive) | -4.7e-05 (inactive) | 0.00584 (inactive) | inactive | -6.18% (inactive)
Cc1cc(=O)oc2c(CN3CCC(C)CC3)c(O)c(Cl)cc12 | 654 | -6.9% (inactive) | -12% (inactive) | 171% | 0.311 | 0.013 | 0.217 | 1.12% (inactive) | -0.0249 (inactive) | 4.3e-06 (inactive) | 0.00736 (inactive) | inactive | -2.21% (inactive)
